Values after ≈ are worked out from the molar mass of the structure shown.
How the values were obtained:
[1] = tested on: Plasmodium falciparum; experiment: Antimalarial activity against chloroquine-resistant Plasmodium falciparum K1 infected in human erythrocytes assessed as reduction in parasitemia after 72 hrs by spectrophotometry; assay type: functional, organism-based; details: K1, 72 h
[2] = Ratio of EC50 for human HepG2 cells to EC50 for Plasmodium falciparum K1 infected in human erythrocytes
[3] = tested on: Plasmodium falciparum; experiment: Ratio of EC50 for chloroquine-resistant Plasmodium falciparum K1 infected in human erythrocytes to EC50 for chloroquine-sensitive Plasmodium falciparum 3D7 infected in human erythrocytes; assay type: functional
[4] = tested on: HepG2; experiment: Cytotoxicity against human HepG2 cells assessed as intracellular ATP level after 72 hrs by Celltiter-Glo luminescent assay; assay type: cell-based; details: HepG2, 72 h
[5] = Dissociation constant, pKa of the compound; assay type: physicochemical
[6] = tested on: Plasmodium falciparum; experiment: Antimalarial activity against chloroquine-sensitive Plasmodium falciparum 3D7 infected in human erythrocytes assessed as reduction in parasitemia after 72 hrs by spectrophotometry; assay type: functional, organism-based; details: 3D7, 72 h
[7] = Solubility of the compound at pH 7.4 after 18 hrs by UV spectroscopic analysis; assay type: physicochemical; details: buffer
In short: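 Kinetic solubility. A 10 mM stock is diluted 1:100 into PBS pH 7.4 and incubated 18 h at room temperature, then filtered; the filtrate is mixed 1:1 with 1-propanol. UV spectrum (250–500 nm) compared by AUC with a 1-propanol/PBS reference. Single experiment in triplicate.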

[8] = Ratio of EC50 for human HepG2 cells to EC50 for Plasmodium falciparum 3D7 infected in human erythrocytes
[9] = Permeability of the compound at pH 7.4 after 30 mins by PAMPA; assay type: ADME; details: read-out: permeability
In short: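 PAMPA at pH 7.4. A 10 mM DMSO stock is diluted into system solution buffer; its UV spectrum serves as reference. Membrane painted with GIT lipid, acceptor chamber holds acceptor solution buffer. Sandwich stirred for 30 min, aqueous boundary layer set to 40. Donor and acceptor UV spectra read at 250–500 nm. Permeability coefficient from the AUCs of reference, donor and acceptor. Single experiment in triplicate.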

| SMILES | EC50 [1] | Ratio EC50 [2] | Ratio EC50 [3] | EC50 [4] | pKa [5] | EC50 [6] | solubility at 18 h [7] | Ratio EC50 [8] | Papp at 0.5 h [9] |
| --- | --- | --- | --- | --- | --- | --- | --- | --- | --- |
| COc1cccc(CNCCCNc2ccnc3cc(-c4ccc(C(F)(F)F)cc4)ccc23)c1O | 0.024 µM | 91 | 1.8 | 2.21 µM | 9.47 | 0.013 µM | 32 µM (≈ 15.4 µg/mL) | 166.2 | 237 ×10⁻⁶ cm/s |
| COc1ccc(-c2ccc3c(NCCCNCc4ccc5c(c4)OCO5)ccnc3c2)cc1 | 0.026 µM | 218.3 | 0.9 | 5.63 µM | 9.47 | 0.029 µM | 32 µM (≈ 14.1 µg/mL) | 192.9 | 237 ×10⁻⁶ cm/s |
| c1cc(NCCCNCc2ccc3c(c2)OCO3)c2ccc(Cc3ccc4c(c3)OCO4)cc2n1 | 0.027 µM | 178.8 | 1 | 4.79 µM | 9.47 | 0.026 µM | 32 µM (≈ 15 µg/mL) | 185 | 237 ×10⁻⁶ cm/s |
| COc1ccc(-c2ccc3c(NCCCNCc4cc(F)ccc4OC)ccnc3c2)cc1 | 0.029 µM | 205.5 | 0.3 | 5.96 µM | 9.47 | 0.096 µM | 32 µM (≈ 14.3 µg/mL) | 62.1 | 237 ×10⁻⁶ cm/s |
| c1ccc(-c2ccc3c(NCCCNCc4ccc5c(c4)OCO5)ccnc3c2)cc1 | 0.029 µM | 138.9 | 1.7 | 4.07 µM | 9.47 | 0.017 µM | 32 µM (≈ 13.2 µg/mL) | 234 | 237 ×10⁻⁶ cm/s |
| Fc1ccc(-c2ccc3c(NCCCNCc4ccc5c(c4)OCO5)ccnc3c2)cc1 | 0.035 µM | 252 | 2 | 8.77 µM | 9.47 | 0.018 µM | 32 µM (≈ 13.7 µg/mL) | 495.4 | 237 ×10⁻⁶ cm/s |
| COc1ccc(F)cc1CNCCCNc1ccnc2cc(-c3ccccc3)ccc12 | 0.045 µM | 66.3 | 4.2 | 2.96 µM | 9.47 | 0.011 µM | 32 µM (≈ 13.3 µg/mL) | 276.4 | 237 ×10⁻⁶ cm/s |
| c1coc(CNCCCNc2ccnc3cc(Cc4ccc5c(c4)OCO5)ccc23)c1 | 0.046 µM | 142.2 | 2.4 | 6.5 µM | 9.47 | 0.019 µM | 32 µM (≈ 13.3 µg/mL) | 340.2 | 237 ×10⁻⁶ cm/s |
| COc1cccc(CNCCCNc2ccnc3cc(Cc4ccc5c(c4)OCO5)ccc23)c1O | 0.05 µM | 22.7 | 6 | 1.14 µM | 9.47 | 0.008 µM | 32 µM (≈ 15.1 µg/mL) | 135.4 | 237 ×10⁻⁶ cm/s |
| Fc1ccc(-c2ccc3c(NCCCNCc4ccco4)ccnc3c2)cc1 | 0.069 µM | 113.2 | 2.1 | 7.76 µM | 9.47 | 0.032 µM | 32 µM (≈ 12 µg/mL) | 240.4 | 237 ×10⁻⁶ cm/s |
| COc1ccc(-c2ccc3c(NCCCNCc4cccc(OC)c4O)ccnc3c2)cc1 | 0.078 µM | 20.6 | 6 | 1.6 µM | 9.47 | 0.013 µM | 32 µM (≈ 14.2 µg/mL) | 122.9 | 237 ×10⁻⁶ cm/s |
| COc1ccc(F)cc1CNCCCNc1ccnc2cc(-c3ccc(C(F)(F)F)cc3)ccc12 | 0.089 µM | 58.4 | 1.7 | 5.19 µM | 9.47 | 0.054 µM | 32 µM (≈ 15.5 µg/mL) | 96.8 | 237 ×10⁻⁶ cm/s |
| COc1ccc(F)cc1CNCCCNc1ccnc2cc(-c3ccc(F)cc3)ccc12 | 0.097 µM | 7.9 | 5.5 | 0.77 µM | 9.47 | 0.018 µM | 32 µM (≈ 13.9 µg/mL) | 44 | 237 ×10⁻⁶ cm/s |
| FC(F)(F)c1ccc(-c2ccc3c(NCCCNCc4ccc5c(c4)OCO5)ccnc3c2)cc1 | 0.098 µM | 19.2 | 3.9 | 1.89 µM | 9.47 | 0.025 µM | 32 µM (≈ 15.3 µg/mL) | 74.5 | 237 ×10⁻⁶ cm/s |
| c1ccc(-c2ccc3c(NCCCNCc4ccco4)ccnc3c2)cc1 | 0.128 µM | 46.4 | 6.3 | 5.92 µM | 9.47 | 0.02 µM | 32 µM (≈ 11.4 µg/mL) | 291.6 | 237 ×10⁻⁶ cm/s |
| COc1cccc(CNCCCNc2ccnc3cc(-c4cc(C(F)(F)F)cc(C(F)(F)F)c4)ccc23)c1O | 0.209 µM | 4.5 | 7.2 | 0.94 µM | 9.47 | 0.029 µM | 32 µM (≈ 17.6 µg/mL) | 32.4 | 237 ×10⁻⁶ cm/s |
| FC(F)(F)c1ccc(-c2ccc3c(NCCCNCc4ccco4)ccnc3c2)cc1 | 0.223 µM | 15.5 | 11 | 3.47 µM | 9.47 | 0.02 µM | 32 µM (≈ 13.6 µg/mL) | 171 | 237 ×10⁻⁶ cm/s |
| CC(C)(C)c1ccc(-c2ccc3c(NCCCNCc4ccco4)ccnc3c2)cc1 | 0.325 µM | 9.7 | 0.5 | 3.15 µM | 9.47 | 0.704 µM | 32 µM (≈ 13.2 µg/mL) | 4.5 | 237 ×10⁻⁶ cm/s |
| COc1cccc(CNCCCNc2ccnc3cc(-c4ccc(C(C)(C)C)cc4)ccc23)c1O | 0.418 µM | 1.7 | 1.7 | 0.69 µM | 9.47 | 0.251 µM | 32 µM (≈ 15 µg/mL) | 2.8 | 237 ×10⁻⁶ cm/s |
| CC(C)(C)c1ccc(-c2ccc3c(NCCCNCc4ccc5c(c4)OCO5)ccnc3c2)cc1 | 0.49 µM | 2.8 | 2.2 | 1.37 µM | 9.47 | 0.223 µM | 32 µM (≈ 15 µg/mL) | 6.2 | 237 ×10⁻⁶ cm/s |
| c1ccc2c(-c3ccc4c(NCCCNCc5ccc6c(c5)OCO6)ccnc4c3)cccc2c1 | 0.538 µM | 12.2 | 0.9 | 6.57 µM | 9.47 | 0.598 µM | 32 µM (≈ 14.8 µg/mL) | 11 | 237 ×10⁻⁶ cm/s |
| FC(F)(F)c1cc(-c2ccc3c(NCCCNCc4ccc5c(c4)OCO5)ccnc3c2)cc(C(F)(F)F)c1 | 0.604 µM | 1.9 | 2.1 | 1.16 µM | 9.47 | 0.284 µM | 32 µM (≈ 17.5 µg/mL) | 4.1 | 237 ×10⁻⁶ cm/s |
| COc1ccc(F)cc1CNCCCNc1ccnc2cc(-c3cc(C(F)(F)F)cc(C(F)(F)F)c3)ccc12 | 0.812 µM | 1.1 | 8.8 | 0.87 µM | 9.47 | 0.092 µM | 32 µM (≈ 17.6 µg/mL) | 9.4 | 237 ×10⁻⁶ cm/s |
| COc1cccc(CNCCCNc2ccnc3cc(-c4ccc(F)cc4)ccc23)c1O | 0.854 µM | 8 | 92.8 | 6.84 µM | 9.47 | 0.009 µM | 32 µM (≈ 13.8 µg/mL) | 742.9 | 237 ×10⁻⁶ cm/s |
| FC(F)(F)c1cc(-c2ccc3c(NCCCNCc4ccco4)ccnc3c2)cc(C(F)(F)F)c1 | 0.972 µM | 2.5 | 3.4 | 2.41 µM | 9.47 | 0.285 µM | 32 µM (≈ 15.8 µg/mL) | 8.5 | 237 ×10⁻⁶ cm/s |
| COc1ccc(F)cc1CNCCCNc1ccnc2cc(-c3cccc4ccccc34)ccc12 | 1.03 µM | 15.5 | 0.9 | 16 µM | 9.47 | 1.15 µM | 32 µM (≈ 14.9 µg/mL) | 13.9 | 237 ×10⁻⁶ cm/s |
| COc1cccc(CNCCCNc2ccnc3cc(-c4cccc5ccccc45)ccc23)c1O | 1.12 µM | 2.3 | 33.9 | 2.52 µM | 9.47 | 0.033 µM | 32 µM (≈ 14.8 µg/mL) | 76.3 | 237 ×10⁻⁶ cm/s |
| c1coc(CNCCCNc2ccnc3cc(-c4cccc5ccccc45)ccc23)c1 | 1.29 µM | 4.3 | 41.2 | 5.6 µM | 9.47 | 0.031 µM | 32 µM (≈ 13 µg/mL) | 178.2 | 237 ×10⁻⁶ cm/s |
